Each structure is given as a SMILES string.

The subject of experiment [1] is HUVEC. Nature of the experiment: In vitro inhibition of primary human umbilical vein endothelial cell (HUVEC) proliferation at 1 uM. The experiment is classed as functional. Conditions: values are per cent of control. The method, boiled down:
(§1)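 bFGF-stimulated HUVEC proliferation; cells incubated with bFGF alone or with increasing compound concentrations. Cell counts remaining normalized: maximal bFGF response = 100%, wells without bFGF (starved) = 0%. Mean ± SEM, n = 11 or n = 5 depending on experiment.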

The test system of experiment [2] is HUVEC. Nature of the experiment: In vitro inhibition of primary human umbilical vein endothelial cell (HUVEC) proliferation at 3 uM. Conditions: values are per cent of control. The experiment is classed as functional. The method, boiled down:
as §1

The test system of experiment [3] is HUVEC. As to the kind of experiment: In vitro inhibition of primary human umbilical vein endothelial cell (HUVEC) proliferation at 10 uM. Conditions: values are per cent of control. The experiment is classed as functional. In short, it runs like this:
as §1

The target of experiment [4] is Estrogen receptor beta (Homo sapiens) (UniProt Q92731). As to the kind of experiment: In vitro displacement of 0.5 nM [3H]E2 from human Estrogen receptor beta at 10 uM.
Experiment [5] relates to HUVEC. Nature of the experiment: IIn vitro inhibition of primary human umbilical vein endothelial cell (HUVEC) proliferation at 0.1 uM. The class given is functional. Conditions: values are per cent of control. In short, it runs like this: as §1
The subject of experiment [6] is HUVEC. Nature of the experiment: In vitro inhibition of primary human umbilical vein endothelial cell (HUVEC) proliferation at 0.01 uM. The class given is functional. The conditions noted are these: values are per cent of control. The method, boiled down:
as §1

Estrogen receptor beta (Homo sapiens), sequence (Q92731 whole entry): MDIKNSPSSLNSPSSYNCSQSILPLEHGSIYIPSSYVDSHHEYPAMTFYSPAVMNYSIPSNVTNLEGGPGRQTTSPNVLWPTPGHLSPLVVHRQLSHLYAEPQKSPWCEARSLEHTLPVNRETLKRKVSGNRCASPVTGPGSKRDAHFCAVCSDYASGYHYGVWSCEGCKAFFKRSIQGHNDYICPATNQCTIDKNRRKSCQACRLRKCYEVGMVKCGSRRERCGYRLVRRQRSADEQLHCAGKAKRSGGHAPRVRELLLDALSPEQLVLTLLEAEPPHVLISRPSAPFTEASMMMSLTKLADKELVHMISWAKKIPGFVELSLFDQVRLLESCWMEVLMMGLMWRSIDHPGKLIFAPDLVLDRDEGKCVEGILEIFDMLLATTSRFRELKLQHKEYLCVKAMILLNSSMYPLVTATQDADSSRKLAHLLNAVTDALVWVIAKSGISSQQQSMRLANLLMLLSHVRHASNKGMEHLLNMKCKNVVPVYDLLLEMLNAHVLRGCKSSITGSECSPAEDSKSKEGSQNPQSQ

As for `COc1ccc2c(c1)oc(=O)c1cc(C(C)=O)ccc12`, the growth, % of control at 1 µM in the experiment on HUVEC [1] was 85%. Further, the growth, % of control at 3 µM in the experiment on HUVEC [2] amounted to 30%. Also, the growth, % of control at 10 µM in the experiment on HUVEC [3] was determined as 25%. The same molecule showed a Binding in experiment [4] of 100%. The molecule also returned a growth, % of control at 0.1 µM in the experiment with HUVEC [5] of 90%. For the same molecule, in the experiment on HUVEC [6], the growth, % of control at 0.01 µM was found to be 100%.

For `COc1cc2c(cc1O)oc(=O)c1cc(C(C)=O)ccc12`, the growth, % of control at 1 µM in the experiment on HUVEC [1] was 85%. The molecule further gave a growth, % of control at 3 µM with HUVEC [2] of 60%. Moreover, the growth, % of control at 10 µM in the experiment with HUVEC [3] was 10%. Also, in experiment [4], the Binding is 90%. In the experiment with HUVEC [5], this molecule registered a growth, % of control at 0.1 µM of 100%. Moreover, the growth, % of control at 0.01 µM in the experiment with HUVEC [6] amounted to 90%.

In the experiment with HUVEC [1], `COc1cc2c(cc1O)CC[C@@H]1[C@@H]2CC[C@]2(C)[C@@H](O)CC[C@@H]12` [2-METHOXYESTRADIOL] yielded a growth, % of control at 1 µM of 60%. In the experiment with HUVEC [2], this molecule displayed a growth, % of control at 3 µM of 25%. In experiment [4], the Binding came to 25%. In the experiment on HUVEC [5], this molecule had a growth, % of control at 0.1 µM of 100%. In the experiment with HUVEC [6], this molecule gave a growth, % of control at 0.01 µM of 100%.
